# Shown are actives, neighbours in structure and some others; about 1.6% of the full set was active somewhere.
# LMPTP block: blocks human LMPTP phosphatase; recombinant LMPTP-A, OMFP fluorogenic substrate, fluorescence intensity; inhibition, % at 20 µM; 0.22% of 360,000 active;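 active = compounds that cut the enzyme signal by at least half of the control window in the single-dose screen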
#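 Test system: LMPTP-A phosphatase enzyme; input: 0.625 nM LMPTP-A final; reagent: OMFP substrate, 400 µM final; compound dosing: 20 µM single dose, 3% DMSO; incubation: 50 min dark incubation at room temperature; measured by: endpoint fluorescence intensity from OMFP dephosphorylation; measure: % inhibition relative to no-enzyme and uninhibited control wells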
# Scp-1 inhibitor: inhibitors of human Scp-1 phosphatase; Q9GZU7; Recombinant Scp1, phosphopeptide, malachite green phosphate absorbance; inhibition, % at 20 µM; 0.88% of 340,000 active;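 active = inhibition above about 50% at 20 µM, limit read from the data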
#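 Test system – truncated SCP-1 phosphatase (76-261aa) · Reagent – Phosphorylated 17-residue peptide substrate · Incubation – 45 min room-temperature reaction, 5 min colour, 30 min stabiliser · Detection – colorimetric phosphate reagent with accelerator and stabiliser, absorbance at 630 nm · Measure – % inhibition at 20 µM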
# F508del corr: correctors of CFTR F508del function in bronchial epithelial cells; CFBE cells, YFP halide quenching; stimulated with forskolin plus potentiator P3; % fluorescence drop versus neutral controls; 0.36% of 350,000 active; AID 720511; activity (quench increase), % at 7.58 µM;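 active = mean added fluorescence quench of at least 8% versus neutral control, with both replicates also reaching 8%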;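 also: cells transiently co-express mutant CFTR-F508del with the halide-sensitive YFP; corrector assay measuring rescue of mutant channel to the surface after 24 h compound exposure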
# DNMT1 block: blocks human DNA methyltransferase DNMT1; P26358; DNMT1 molecular beacon, Hinp1I cleavage, fluorescence; inhibition (reported as % activation of signal), % at 10 µM; 0.83% of 360,000 active; in the data active = inhibition above about 50%
# STEP block: blocks human striatal-enriched tyrosine phosphatase; P54829; recombinant STEP, OMFP fluorogenic substrate, fluorescence; inhibition, % at 20 µM; 0.25% of 360,000 active; AID 588621;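 active = inhibition at 20 µM, scaled per plate between control wells, above about 37%, limit read from the data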
#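 material = STEP tyrosine phosphatase | reagent = fluorogenic phosphatase substrate OMFP at 25 µM final | doses = single compound dose of 20 µM, 1% DMSO final | schedule = 20 min reaction, room temperature, in the dark | measured by = fluorescence, 480/540 nm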
# SUMO1 PPI mod: modulators of human SUMO1-mediated protein-protein interactions. P63165. SUMO1 binding to a labelled peptide, TR-FRET, 1 h. 0.33% of 360,000 active. inhibition, % at 20 µM; in the data active = inhibition above about 37%
# DNMT1 confirm: confirmation of human DNMT1 inhibitors; shares compounds with DNMT1 block; DNMT1 molecular beacon HinP1I cleavage, fluorescence; inhibition, % at 10 µM; 8% of 2,300 active; AID 602385;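 active = average inhibition of at least 30% in the single-concentration confirmation test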
# DNMT1 interf: counter-screen for DNMT1 inhibitors: spectral interference; activation (fluorescence interference), % at 10 µM; DNMT1 molecular beacon spectral interference counterscreen, fluorescence 485/520; 1% of 2,300 active; shares compounds with DNMT1 block;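 active = activation of at least 30% at 10 µM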;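 also: DNMT1 catalytic domain with a HinP1I cleavage step and a FAM/dabcyl DNA beacon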
# A number is an active result; . = inactive; / = not tested or not shown.
SMILES,LMPTP block,Scp-1 inhibitor,F508del corr,DNMT1 block,STEP block,SUMO1 PPI mod,DNMT1 confirm,DNMT1 interf
Cc1c(C(N)=O)sc2ncn(CC(=O)OC(C)C)c(=O)c12,.,.,/,78,.,.,.,.
Cc1ccccc1-c1cnc2c(c1)C(=O)N([C@@H](C)CO)C[C@H](C)[C@@H](CN(C)Cc1ccncc1)O2,/,/,.,/,/,/,/,/
COCC(=O)Nc1ccc2c(c1)OC[C@@H](C)N(C(=O)Cc1ccccn1)C[C@H](C)[C@@H](OC)CN(C)C2=O,/,/,.,/,/,/,/,/
Cn1cccc1CC(=O)N/N=C/c1cccc([N+](=O)[O-])c1,.,.,.,94.0,.,.,.,.
CCCc1cc(=O)oc2c(C)c(OCC(=O)c3ccc(N4CCCC4)cc3)ccc12,.,.,/,57,.,.,.,.
O=c1nc(Nc2ccc(Br)cc2)sc2ccc([N+](=O)[O-])cc12,.,.,.,54,.,.,.,.
O=C(N/N=C/c1cc(Cl)cc([N+](=O)[O-])c1O)NC12CC3CC(CC(C3)C1)C2,78.2,.,.,71.6,.,.,.,.
CCCCCCc1cc2cc(-c3nnc(-c4ccccc4OC)o3)c(=O)oc2cc1O,.,.,/,100,.,.,.,.
N#CCCN(C(=O)COC(=O)COc1ccccc1Cc1ccccc1)c1ccccc1,.,.,.,60,.,.,.,.
O=C(NCc1cccnc1)c1cc(C2CCCCN2S(=O)(=O)c2cccs2)on1 (stereo unspecified),.,/,.,.,.,.,/,/
COc1ccc(CN2CC3(CCN(C(=O)Cc4ccncc4)CC3)c3c([nH]c4cc(OC)ccc34)[C@@H]2CO)cc1,/,/,.,/,/,/,/,/
Cc1noc(C)c1NC(=O)N(C)C[C@@H]1OCc2ccccc2-c2ccccc2C(=O)N([C@H](C)CO)C[C@H]1C,/,/,.,/,/,/,/,/
CCc1cccc(OCCCCN(CC)CC)c1,.,.,/,54.9,.,.,.,.
O=C(C[C@H]1C/C=C\C[C@H](NC(=O)OCC2c3ccccc3-c3ccccc32)C(=O)OC[C@H](Cc2ccccc2)NC1=O)N[C@H](CO)Cc1ccccc1,.,.,.,51.3,.,.,.,.
COc1ccc2nc(/C(C#N)=C\c3ccc(Oc4ccc([N+](=O)[O-])cn4)cc3)[nH]c2c1,.,.,/,57,.,.,.,.
O=C(Nc1nc(-c2ccccn2)cs1)c1ccco1,.,.,.,.,.,.,/,/
C[C@H]1CN([C@@H](C)CO)C(=O)c2cccc(NC(=O)Nc3ccc(C(F)(F)F)cc3)c2O[C@H]1CN(C)S(=O)(=O)c1ccc(F)cc1,/,/,.,/,/,/,/,/
COCCNC(=O)C[C@@H]1C=C[C@H](NC(=O)NC2CCCC2)[C@@H](CO)O1,/,/,.,/,/,/,/,/
Cc1ccc(NC(=O)Nc2nnc(-c3ccccc3F)s2)cc1,.,.,.,55.6,.,.,.,.
COc1ccc(NC(=O)Nc2ccc3c(c2)[C@H]2C[C@@H](CC(=O)NC4CCCC4)O[C@@H](CO)[C@H]2O3)cc1,/,/,.,/,/,/,/,/
CCOc1cc(NC(=O)c2ccco2)c(OCC)cc1NC(=O)COc1ccccc1C,.,.,/,64.7,.,.,.,.
COc1ccc(C#Cc2ccc3c(c2)O[C@H](CN(C)C(=O)Nc2cccc(OC)c2)[C@@H](C)CN([C@H](C)CO)S3(=O)=O)cc1,/,/,.,/,/,/,/,/
O=C(N/N=C/c1ccc2c(c1)OCO2)c1sc2cc(Cl)ccc2c1Cl,.,.,/,67.2,.,.,.,.
CN1c2ccc(-c3ccc(F)cc3)cc2[C@@H]2[C@@H](CCN2C(=O)c2cccc(F)c2)[C@@H]1CO,/,/,.,/,/,/,/,/
C[C@@H]1CN([C@@H](C)CO)C(=O)c2cc(NS(=O)(=O)c3ccc(Cl)cc3)ccc2O[C@@H]1CN(C)C(=O)NC1CCCCC1,/,/,.,/,/,/,/,/
CCOc1ccc(NCC(=O)N/N=C/C=C/c2ccccc2)cc1,.,.,.,.,.,.,/,/
CN(CC(=O)Nc1cc(C(F)(F)F)ccc1-n1cncn1)Cc1nc2ccccc2c(=O)[nH]1,.,.,.,.,.,.,/,/

# Screening results as filed in PubChem.
